Measurements published in PMC2748811 (The Biochemical journal, 2009).
Values joined by “and” are separate entries in the source; they are usually repeats but may differ in a detail not shown here. Equal entries are not always repeated. Where two headings read alike, the source gives them in different places.

Legend:
[1] = biological target: T1, PRMDR (multi-drug-resistant HIV-1 PR) (Human immunodeficiency virus type 1 group M subtype B, UniProt P04585, A559V/I542V/I581L/K533R/L498I/L551P/L578M/V570T); experiment: Co-elution of inhibitors with PRMDR on size-exclusion chromatography; format: binding; details: for co-elution with PRMDR: MS detection
In short: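 PR_MDR was diluted to 0.25–2 μM subunit concentration in 150 mM ammonium acetate (pH 5.4) with 0.1 mg·ml⁻¹ BSA (final). The active-site inhibitor came from a 1 mM stock in 100% DMSO. Samples were incubated at 37 °C, and 8 μl was injected onto a BioSep SEC3000 column run isocratically at 0.35 ml·min⁻¹ in the same buffer. Detection was by fluorescence and by MS in SIM mode on chosen molecular ions.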

[2] = test system: PRWT (wild-type HIV-1 PR); experiment: Co-elution of active-site inhibitors with PRWT on size-exclusion chromatography; format: binding; details: results not shown
HIV-1 PR dimerization = experiment: Size-exclusion chromatography elution of HIV-1 PRs; format: biochemical; details: 1 μM (PRT26A 2 μM); 37 °C 60 min
PRT26A = details: read-out: dissociation constant (Kd); ref [30]; cited from earlier work
[3] = biological target: T1, PRMDR (multi-drug-resistant HIV-1 PR); format: biochemical; details: for relative potency at inducing monomer formation: dose–response data, results not shown
PRWT = details: 5 min pre-incubation with ≤25 nM PRWT; ref [16]; cited from earlier work
[4] = test system: HIV-1 PR (autoproteolysis); experiment: PR stability and autoproteolysis; format: biochemical; details: for autoproteolysis (SDS/PAGE): 20 h at 40 μM, 20 °C; for autoproteolysis (RP-HPLC–MS): after incubation in 150 mM ammonium acetate pH 5.4, results not shown
In short: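 Wild-type and multi-drug-resistant HIV-1 PR incubated 16–24 h in ammonium acetate buffer, with or without 1 mM TCEP. Activity read with a fluorescent PR substrate, mean ± S.D. Cleavage checked on Coomassie-stained 10 % Bis/Tris SDS/PAGE. Alternatively, 37 °C samples were quenched with solid guanidine hydrochloride (6 M final) for RP-HPLC, gradient to 95 % solvent B, monitored at 205/276 nm and by electrospray MS.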

PRMDR dimer = format: binding, HIV-1; details: 16 h at 37 °C; for Kd: 150 mM ammonium acetate pH 5.4
[5] = test system: monomeric and dimeric forms of PR; details: 13C-labelled tryptophan residues of PR; ref [21]; cited from earlier work
[6] = biological target: T1, PRMDR (multi-drug-resistant HIV-1 PR); details: ref [20]; cited from earlier work
[7] = biological target: T1, PRMDR (multi-drug-resistant HIV-1 PR); format: biochemical; details: 25 μM P27; PRMDR 1 μM; 16 h at 37 °C; excitation 280 nm
In short: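 PR_MDR (1 μM final) was incubated 16 h at 37 °C with 25 μM peptide dimerization inhibitor in 150 mM ammonium acetate containing 100 μg·ml⁻¹ BSA. An 8 μl sample was run by SEC in running buffer at pH 5.4, 0.35 ml·min⁻¹ isocratic. Fluorescence was read at 280 nm excitation and 350 nm emission, with emission spectra from 325–375 nm taken at each peak apex against reference spectra at 10.2 and 12 min. MS used SIM at m/z 1086 (10⁺).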

[8] = test system: PR dimerization within infected cells; details: fluorescence resonance energy transfer assay; ref [32]; cited from earlier work
[9] = biological target: T1, PRMDR (multi-drug-resistant HIV-1 PR); experiment: PR activity with fluorescent PR substrate after peptide treatment; format: biochemical; details: 16 h at 37 °C, PRMDR 1 μM; for PR activity: untreated 2.6
HIV-2 PR dimerization = experiment: Size-exclusion chromatography elution of oxidized HIV-2 PR; format: biochemical; details: after hydrogen peroxide treatment; results not shown
[10] = 20 h at 37 °C, 150 mM ammonium acetate pH 5.4, 2 μM PR, n = 3
[11] = PRMDR 0.25–2 μM, approximate, MS
[12] = 25 μM P27, PRMDR 1 μM, 16 h at 37 °C, MS

Molecule: CC(C)c1nc(CN(C)C(=O)N[C@H](C(=O)N[C@@H](Cc2ccccc2)C[C@H](O)[C@H](Cc2ccccc2)NC(=O)OCc2cncs2)C(C)C)cs1 [ritonavir]
- co-elution with PRMDR [1]: did not elute with PRMDR
- co-elution with PRWT [2]: co-elute with PRWT

Molecule: PRT26A: autoproteolysis-resistant and monomeric HIV-1 PR
- elution time by MS (HIV-1 PR dimerization): 11.2 min and 11.0 min
- Kd (PRT26A): > 1000 µM

Molecule: CTLNF [reference compound]
- relative potency at inducing monomer formation [3]: P27 > CTLNF > Ac-CTLNF > Ac-TLNF
- IC50 (PRWT): 150 µM

Molecule: CSC[C@H](NC(=O)COc1cccc2cnccc12)C(=O)N[C@@H](Cc1ccccc1)[C@H](O)C(=O)N1CSC[C@H]1C(=O)NC(C)(C)C [KNI-272]
- co-elution with PRMDR [1]: did not elute with PRMDR
- co-elution with PRWT [2]: co-elute with PRWT

Molecule: PRWT: wild-type HIV-1 PR
- autoproteolysis (SDS/PAGE) ([4]; 150 mM ammonium acetate pH 5.4): extensive autoproteolysis
- PR activity lost [4, 10]: more than 95%
- autoproteolysis (RP-HPLC–MS) [4]: substantial autoproteolysis
- autoproteolysis ([4]; within 4 h of incubation): approx. 40%

Molecule: PRMDR: multi-drug-resistant HIV-1 PR with L10I, K45R, I54V, L63P, A71V, V82T, L90M and I93L
- elution time by MS (HIV-1 PR dimerization): 10.8 min
- elution time, earlier-eluting (dimer) PRMDR peak (PRMDR dimer; [11]): ~10.8 min
- elution time, later-eluting (monomer) PRMDR peak (PRMDR dimer; [11]): ~11.3 min
- Kd (PRMDR dimer; read-out: apparent Kd for dimer dissociation, as dimeric concentration, dimeric concentration): ~0.25 µM
- Kd (PRMDR dimer; read-out: apparent Kd for dimer dissociation, monomeric concentration): ~0.5 µM
- autoproteolysis (SDS/PAGE) ([4]; 150 mM ammonium acetate pH 5.4): remained intact
- PR activity after incubation [4, 10]: remained unaffected
- autoproteolysis (RP-HPLC–MS) [4]: remained intact

Molecule: Ac-TLNF [acetylated-TLNF, reference compound]
- relative potency at inducing monomer formation [3]: P27 > CTLNF > Ac-CTLNF > Ac-TLNF

Molecule: Cc1ccccc1CNC(=O)[C@H]1N(C(=O)[C@@H](O)[C@H](Cc2ccccc2)NC(=O)c2cccc(O)c2C)CSC1(C)C [JE-2147]
- correlation coefficient, JE-2147 area vs PRMDR area by MS ([1]; MS, PRMDR dose–response): 0.997
- elution time of inhibitor co-eluting with PRMDR ([1]; molecular ion of inhibitor by MS, PRMDR also 10.8 min): 10.8 min
- effect on PRMDR elution ([3]; 1 μM JE-2147, PRMDR 0.25–2 μM, 16 h at 37 °C): PRMDR eluted as the earlier form (dimer)

Molecule: CC(C)(C)NC(=O)[C@@H]1C[C@@H]2CCCC[C@@H]2CN1C[C@@H](O)[C@H](Cc1ccccc1)NC(=O)[C@H](CC(N)=O)NC(=O)c1ccc2ccccc2n1 [saquinavir]
- co-elution with PRMDR [1]: did not elute with PRMDR
- co-elution with PRWT [2]: co-elute with PRWT

Molecule: Ac-SEYL-OH
- interaction with PR by NMR [5]: interaction of a peptide dimerization inhibitor (Ac-SEYL-OH) with both monomeric and dimeric forms of PR

Molecule: Ac-CTLNF [acetylated-CTLNF]
- relative potency at inducing monomer formation [3]: P27 > CTLNF > Ac-CTLNF > Ac-TLNF

Molecule: PQITLRKKRRQRRRPPQVSFNFCTLNF [P27]
- inhibition of PRMDR activity [6]: inhibit PRMDR activity
- emission maximum λmax, dimer [7]: 346 nm
- emission maximum λmax, monomer [7]: 352 nm
- block of PR dimerization within infected cells [8]: block PR dimerization within infected cells
- PR activity ([9]; 25 μM P27): 1.85 RFU min^−1 · μg^−1
- decrease in PRMDR enzyme activity ([9]; 50 μM P27): 99%
- PR activity ([9]; 50 μM P27): 0.0 RFU min^−1 · μg^−1
- PRMDR elution time, dimer peak [3, 12]: 10.8 min
- PRMDR elution time, monomer peak [3, 12]: 11.3 min
- monomer induced ([3]; 25 μM P27, PRMDR at 0.5 μM): 80%
- monomer induced ([3]; 25 μM P27, PRMDR at 1 μM): approx. 40%
- time to clear evidence of monomer formation ([3]; 50 μM P27): ≤ 4 h
- time to maximum effect / plateau of monomer formation ([3]; 50 μM P27, PR 1 μM): 10 to 12 h
- time of peak absolute amount of detectable monomer ([3]; 50 μM P27, steadily decreased thereafter): 6 to 8 h
- PRMDR peak elution time ([3]; 50 μM peptide, PRMDR 1 μM, 16 h at 37 °C, MS m/z 1086): 11.3 min
- total PRMDR not recovered after treatment as compared to untreated ([3]; P27, PRMDR 1 μM, 16 h): approx. 20%
- relative potency at inducing monomer formation [3]: P27 > CTLNF > Ac-CTLNF > Ac-TLNF

B1: PRHIV-2-OX: oxidized HIV-2 PR (protein, UniProt P04584 514-612, looked up)
Protease: PQFSLWKRPVVTAYIEGQPVEVLLDTGADDSIVAGIELGNNYSPKIVGGIGGFINTKEYKNVEIEVLNKKVRATIMTGDTPINIFGRNILTALGMSLNL
modifications: Protease oxidized
- elution of oxidized HIV-2 PR (HIV-2 PR dimerization): consistent with a monomeric form of the PR
